Values after ≈ are worked out from the molar mass of the structure shown.
Legend:
Rattus norvegicus [1] = assay: Half life in Sprague-Dawley rat at 20 mg/kg, iv; assay type: ADME, organism-based; design: dose 20 mg/kg, route intravenous; settings: in vivo
Method in brief: (§1)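 Rats received a 2 h intravenous infusion at 1.25, 5 or 20 mg/kg, given with AZT 1000 mg/kg in 40 mL/kg 0.0005 N NaOH-saline. Blood was drawn at 40, 80 and 120 min into the infusion, then 0.25, 0.5, 1, 2 and 4 h after it ended. Plasma was stored at −20 °C and extracted with MeCN using propranolol as internal standard.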

[2] = AUC (0 to infinity) in Sprague-Dawley rat at 5 mg/kg, iv; assay type: ADME, organism-based; design: time infinity, dose 5 mg/kg, route intravenous; settings: plasma
Method in brief: (§2)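 Rats (SD) given compound by 2 h intravenous infusion with AZT 1000 mg/kg, in 40 mL/kg 0.0005 N NaOH-saline. Blood sampled at 40, 80 and 120 min into infusion and 0.25, 0.5, 1, 2 and 4 h after its end. Plasma stored at −20 °C, spiked with propranolol internal standard, extracted with MeCN and centrifuged before analysis.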

[3] = Mean residential time (0 to infinity) in cynomolgus monkey at 1 mg/kg, iv; assay type: ADME, organism-based, Macaca fascicularis; design: dose 1 mg/kg, route intravenous; settings: in vivo
Method in brief: (§3)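 Monkeys received a 1 h intravenous infusion at 1 or 5 mg/kg in 10 mL/kg saline. Plasma was processed as for the rat samples: centrifuged, stored at −20 °C, then MeCN extraction with propranolol internal standard.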

[4] = Mean residential time (0 to infinity) in cynomolgus monkey at 5 mg/kg, iv; assay type: ADME, organism-based, Macaca fascicularis; design: dose 5 mg/kg, route intravenous; settings: in vivo; method in brief: as §3
[5] = Clearance (0 to infinity) in cynomolgus monkey at 5 mg/kg, iv; assay type: ADME, organism-based, Macaca fascicularis; design: dose 5 mg/kg, route intravenous; settings: in vivo; method in brief: as §3
[6] = Drug level in Sprague-Dawley rat serum at 20 mg/kg, iv after 2 hrs; assay type: ADME, organism-based; design: dose 20 mg/kg, route intravenous; settings: read-out: Activity; method in brief: as §1
[7] = Volume of distribution at steady state (0 to infinity) in cynomolgus monkey at 1 mg/kg, iv; assay type: ADME, organism-based, Macaca fascicularis; design: dose 1 mg/kg, route intravenous; settings: in vivo, read-out: Vdss; method in brief: as §3
Pseudomonas aeruginosa [8] = assay: Inhibition of Pseudomonas aeruginosa PAM1723 MexAB-OprM assessed as drug level required to decrease MIC of aztreonam
Method in brief: (§4)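 P. aeruginosa PAM1723 overexpresses MexAB-OprM, with MexCD-OprJ and MexEF-OprN disrupted. The partner antibiotic's MIC was measured with and without inhibitor by NCCLS broth microdilution in Mueller–Hinton broth. Inoculum was 1 × 10⁶ CFU/mL, incubated 18 h at 37 °C, and growth was read visually. The value is the minimum inhibitor concentration that lowers the partner's MIC 8-fold (MPC₈).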

[9] = Clearance (0 to infinity) in cynomolgus monkey at 1 mg/kg, iv; assay type: ADME, organism-based, Macaca fascicularis; design: dose 1 mg/kg, route intravenous; settings: in vivo; method in brief: as §3
[10] = Half life in cynomolgus monkey at 5 mg/kg, iv; assay type: ADME, organism-based, Macaca fascicularis; design: dose 5 mg/kg, route intravenous; settings: in vivo; method in brief: as §3
[11] = Volume of distribution at steady state (0 to infinity) in cynomolgus monkey at 5 mg/kg, iv; assay type: ADME, organism-based, Macaca fascicularis; design: dose 5 mg/kg, route intravenous; settings: in vivo, read-out: Vdss; method in brief: as §3
Rattus norvegicus [12] = assay: Volume of distribution at steady state (0 to infinity) in Sprague-Dawley rat at 20 mg/kg, iv; assay type: ADME, organism-based; design: dose 20 mg/kg, route intravenous; settings: in vivo; method in brief: as §1
Pseudomonas aeruginosa [13] = assay: Inhibition of Pseudomonas aeruginosa PAM1723 MexAB-OprM assessed as drug level required to decrease MIC of levofloxacin; method in brief: as §4
[14] = AUC (0 to infinity) in Sprague-Dawley rat at 1.25 mg/kg, iv; assay type: ADME, organism-based; design: time infinity, dose 1.25 mg/kg, route intravenous; settings: plasma; method in brief: as §2
Rattus norvegicus [15] = assay: Mean residential time (0 to infinity) in Sprague-Dawley rat at 5 mg/kg, iv; assay type: ADME, organism-based; design: dose 5 mg/kg, route intravenous; settings: in vivo; method in brief: as §1
[16] = Drug level in cynomolgus monkey serum at 1 mg/kg, iv after 1 hr; assay type: ADME, organism-based, Macaca fascicularis; design: dose 1 mg/kg, route intravenous; settings: read-out: Activity; method in brief: as §3
Rattus norvegicus [17] = assay: Volume of distribution at steady state (0 to infinity) in Sprague-Dawley rat at 1.25 mg/kg, iv; assay type: ADME, organism-based; design: dose 1.25 mg/kg, route intravenous; settings: in vivo; method in brief: as §1
[18] = Drug level in Sprague-Dawley rat serum at 1.25 mg/kg, iv after 2 hrs; assay type: ADME, organism-based; design: dose 1.25 mg/kg, route intravenous; settings: read-out: Activity; method in brief: as §1
Rattus norvegicus [19] = assay: Mean residential time (0 to infinity) in Sprague-Dawley rat at 1.25 mg/kg, iv; assay type: ADME, organism-based; design: dose 1.25 mg/kg, route intravenous; settings: in vivo; method in brief: as §1
Rattus norvegicus [20] = assay: Half life in Sprague-Dawley rat at 1.25 mg/kg, iv; assay type: ADME, organism-based; design: dose 1.25 mg/kg, route intravenous; settings: in vivo; method in brief: as §1
[21] = Aqueous solubility at pH 6.8; assay type: physicochemical; settings: buffer
[22] = AUC (0 to infinity) in cynomolgus monkey at 1 mg/kg, iv; assay type: ADME, organism-based, Macaca fascicularis; design: time infinity, dose 1 mg/kg, route intravenous; settings: plasma
Method in brief: (§5)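 Monkeys given compound alone by 1 h intravenous infusion in 10 mL/kg saline. Plasma prepared and analysed as in the rat study: propranolol internal standard, MeCN extraction, centrifugation.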

Rattus norvegicus [23] = assay: Mean residential time (0 to infinity) in Sprague-Dawley rat at 20 mg/kg, iv; assay type: ADME, organism-based; design: dose 20 mg/kg, route intravenous; settings: in vivo; method in brief: as §1
[24] = AUC (0 to infinity) in cynomolgus monkey at 5 mg/kg, iv; assay type: ADME, organism-based, Macaca fascicularis; design: time infinity, dose 5 mg/kg, route intravenous; settings: plasma; method in brief: as §5
[25] = Drug level in cynomolgus monkey serum at 5 mg/kg, iv after 1 hr; assay type: ADME, organism-based, Macaca fascicularis; design: dose 5 mg/kg, route intravenous; settings: read-out: Activity; method in brief: as §3
Mus musculus [26] = assay: Toxicity in mouse assessed as lethal effect at 100 mg/kg, iv; assay type: organism-based; design: dose 100 mg/kg, route intravenous; settings: in vivo
Method in brief: (§6)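 Mice received a single intravenous dose at 50 or 100 mg/kg in groups of three. The read-out was the number of deaths per group.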

[27] = Half life in cynomolgus monkey at 1 mg/kg, iv; assay type: ADME, organism-based, Macaca fascicularis; design: dose 1 mg/kg, route intravenous; settings: in vivo; method in brief: as §3
Pseudomonas aeruginosa [28] = assay: Inhibition of Pseudomonas aeruginosa PAM1723 MexAB-OprM assessed as drug level required to decrease MIC of levofloxacin in presence of 0.125% HAS; method in brief: as §4
[29] = AUC (0 to infinity) in Sprague-Dawley rat at 20 mg/kg, iv; assay type: ADME, organism-based; design: time infinity, dose 20 mg/kg, route intravenous; settings: plasma; method in brief: as §2
[30] = Drug level in Sprague-Dawley rat serum at 5 mg/kg, iv after 2 hrs; assay type: ADME, organism-based; design: dose 5 mg/kg, route intravenous; settings: read-out: Activity; method in brief: as §1
Rattus norvegicus [31] = assay: Half life in Sprague-Dawley rat at 5 mg/kg, iv; assay type: ADME, organism-based; design: dose 5 mg/kg, route intravenous; settings: in vivo; method in brief: as §1
Rattus norvegicus [32] = assay: Volume of distribution at steady state (0 to infinity) in Sprague-Dawley rat at 5 mg/kg, iv; assay type: ADME, organism-based; design: dose 5 mg/kg, route intravenous; settings: in vivo; method in brief: as §1
Mus musculus [33] = assay: Toxicity in mouse assessed as lethal effect at 50 mg/kg, iv; assay type: organism-based; design: dose 50 mg/kg, route intravenous; settings: in vivo; method in brief: as §6

Work on CC(C)(C)c1csc(NC(=O)c2ccn3c(=O)c(/C=C/c4nnn[nH]4)c(N4CCC[C@@H](OC(=O)NCC[N+](C)(C)CC(=O)[O-])C4)nc3c2)n1 yielded a t1/2 (Rattus norvegicus [1]) of 15 min, an AUC(0-inf) [2] of 3530 ng·h/mL and an MRT inf [3] of 36.8 min. For the same compound, the MRT inf [4] was 37.5 min, the clearance [5] was 10.7 mL/min/kg and the concentration at 2 h [6] was 8040 ng/mL. For the same compound, the Vd [7] was 0.414 L/kg, the Activity (Pseudomonas aeruginosa [8]) was 2 µg/mL and the clearance [9] was 11.2 mL/min/kg. The half-life [10] was 24.6 min, the Vd [11] was 0.4 L/kg and the Vdss (Rattus norvegicus [12]) was 1.71 L/kg. For the same compound, the Activity (Pseudomonas aeruginosa [13]) was 2 µg/mL, the AUC(0-inf) [14] was 486 ng·h/mL and the MRT (Rattus norvegicus [15]) was 72.54 min. It also gave a concentration at 1 h [16] of 1220 ng/mL, a Vdss (Rattus norvegicus [17]) of 3.049 L/kg and a concentration at 2 h [18] of 262 ng/mL. The MRT (Rattus norvegicus [19]) was 71.16 min, the t1/2 (Rattus norvegicus [20]) was 13.8 min and the solubility [21] was 747 µg/mL (≈ 1080 µM). It also gave an AUC(0-inf) [22] of 1490 ng·h/mL, an MRT (Rattus norvegicus [23]) of 72.9 min and an AUC(0-inf) [24] of 7890 ng·h/mL. The concentration at 1 h [25] was 7640 ng/mL, the Activity (Mus musculus [26]) was “Non-toxic” and the half-life [27] was 16.8 min. For the same compound, the Activity (Pseudomonas aeruginosa [28]) was 4 µg/mL, the AUC(0-inf) [29] was 14200 ng·h/mL and the concentration at 2 h [30] was 1840 ng/mL. The t1/2 (Rattus norvegicus [31]) was 10.8 min and the Vdss (Rattus norvegicus [32]) was 1.712 L/kg.

For CC(C)(C)c1csc(NC(=O)c2ccn3c(=O)c(/C=C/c4nnn[nH]4)c(N4CCC[C@@H](OC(=O)NCC[N+](C)(C)CC(N)=O)C4)nc3c2)n1, the Activity (Pseudomonas aeruginosa [8]) was 4 µg/mL, the Activity (Pseudomonas aeruginosa [13]) was 4 µg/mL and the solubility [21] was 95 µg/mL. The Activity (Mus musculus [26]) was “Non-toxic” and the Activity (Pseudomonas aeruginosa [28]) was 4 µg/mL.

CC(C)(C)c1csc(NC(=O)c2ccn3c(=O)c(/C=C/c4nnn[nH]4)c(N4CCC[C@@H](OC(=O)NCC[N+](C)(C)C)C4)nc3c2)n1 gave an Activity (Pseudomonas aeruginosa [8]) of 2 µg/mL, an Activity (Pseudomonas aeruginosa [13]) of 2 µg/mL and an Activity (Pseudomonas aeruginosa [28]) of 4 µg/mL.

For CC(C)(C)c1csc(NC(=O)c2ccn3c(=O)c(/C=C/c4nnn[nH]4)c(N4CCC(OC(=O)NCC[N+](C)(C)CC(=O)[O-])CC4)nc3c2)n1, the Activity (Pseudomonas aeruginosa [8]) was 4 µg/mL, the Activity (Pseudomonas aeruginosa [13]) was 8 µg/mL and the solubility [21] was 170 µg/mL (≈ 245 µM). For the same compound, the Activity (Pseudomonas aeruginosa [28]) was 16 µg/mL.

Compound CC(C)(C)c1csc(NC(=O)c2ccn3c(=O)c(/C=C/c4nnn[nH]4)c(N4CCC[C@H](OC(=O)NCC[N+](C)(C)C)C4)nc3c2)n1 has a solubility [21] of 547 µg/mL.

In the case of CN(C)CCNC(=O)O[C@@H]1CCCN(c2nc3cc(C(=O)Nc4nc(C(C)(C)C)cs4)ccn3c(=O)c2/C=C/c2nnn[nH]2)C1, the Activity (Pseudomonas aeruginosa [8]) is reported as 1 µg/mL, the Activity (Pseudomonas aeruginosa [13]) is reported as 2 µg/mL and the Activity (Mus musculus [33]) is reported as “Non-toxic”. For the same compound, the Activity (Pseudomonas aeruginosa [28]) was 4 µg/mL.

With CC(C)(C)c1csc(NC(=O)c2ccn3c(=O)c(/C=C/c4nnn[nH]4)c(N4CCC[C@@H](CC(=O)NCC[N+](C)(C)CC(=O)[O-])C4)nc3c2)n1 the Activity (Pseudomonas aeruginosa [8]) was 4 µg/mL, the Activity (Pseudomonas aeruginosa [13]) was 4 µg/mL and the solubility [21] was 860 µg/mL (≈ 1240 µM). It also gave an Activity (Pseudomonas aeruginosa [28]) of 8 µg/mL.

In the case of CC(C)(C)c1csc(NC(=O)c2ccn3c(=O)c(/C=C/c4nnn[nH]4)c(N4CCC[C@@H](OC(N)=O)C4)nc3c2)n1, the Activity (Pseudomonas aeruginosa [8]) is reported as < 0.25 µg/mL, the Activity (Pseudomonas aeruginosa [13]) is reported as 0.5 µg/mL and the solubility [21] is reported as 9.2 µg/mL (≈ 16.3 µM). The Activity (Pseudomonas aeruginosa [28]) was 2 µg/mL.

With CC(C)(C)c1csc(NC(=O)c2ccn3c(=O)c(/C=C/c4nnn[nH]4)c(N4CCC[C@@H](OC(=O)NCCC[N+](C)(C)CC(=O)[O-])C4)nc3c2)n1 the Activity (Pseudomonas aeruginosa [8]) was 2 µg/mL, the Activity (Pseudomonas aeruginosa [13]) was 4 µg/mL and the solubility [21] was 610 µg/mL (≈ 862 µM). It also gave an Activity (Pseudomonas aeruginosa [28]) of 4 µg/mL.

In the case of CC(C)(C)c1csc(NC(=O)c2ccn3c(=O)c(/C=C/c4nnn[nH]4)c(N4CCC/C(=C\C(=O)NCC[N+](C)(C)CC(=O)[O-])C4)nc3c2)n1, the Activity (Pseudomonas aeruginosa [8]) is reported as 8 µg/mL, the Activity (Pseudomonas aeruginosa [13]) is reported as 16 µg/mL and the Activity [21] is reported as “Not Active”. The Activity (Pseudomonas aeruginosa [28]) was > 16 µg/mL.
